In the RNAGym collection of RNA variant scans (doi:10.1126/science.aae0568):
Fewer inactive variants are shown than the library holds.

B1: tRNA (parent)
chain: GUUCCGUUGGCGUAAUGGUAACGCGUCUCCCUCCUAAGGAGAAGACUGCGGGUUCGAGUCCCGUACGGAACG

Variants of: B1
Assay: yeast fitness relative to wild type (ratio to wild type); higher = fitter; tRNA-Arg(CCU), competitive growth, 37 C, YPD
Method in brief: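 The tRNA-Arg(CCU) gene variants were made by chemical synthesis with a 3% per-site mutation rate at 69 sites and inserted at the native genomic locus of Saccharomyces cerevisiae. After pooling, the strains were competed in YPD at 37°C for 24 hours in six parallel replicates. Gene amplicons from the start population and each end population were read by 100-nucleotide paired-end sequencing, and Darwinian fitness relative to wild type was taken from genotype frequency changes. Genotypes needed ≥ 100 starting reads, and estimates < 0.5 were set to 0.5.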

Compared with GUUACGUUGGCGUAAUGGUGACGAGUCUCCCUCCUAAGGAGAAGACUGCGGCUACGAGUCCCGUACGGAACG [C4A A20G C24A G52C U54A], GUUACGUUGGCGUUAUGGUCACGCGUCGCCCUCCUAAGGAGAAGACUGCGGGUUCGAGUCCCGUACGGAACG [C4A A14U A20C U28G] is higher in yeast fitness: at most 0.5 for the first, 0.588 for the second.

Compared with GUUACGUUGGCGUAGUAGUAACGCGUCUCCCUCCUAAGGAGAAGACUGCGGGUUCGAGUCGCGUACGGAACG [C4A A15G G17A C61G], GUUACGUUGGCGUAAUGGUACUGCGUCUCCCUCCUAAGGAGAAGACUGCCGGUUCGAGUCCCGUACGGAUCG [C4A A21C C22U G50C A70U] is higher in yeast fitness: at most 0.5 for the first, 0.73 for the second.

First: GUUACGUUGGCGUAUUGGUAACGCGUCUCCCUCCUAAGGAGAAGACUGCGGGUUCGAGUCACGUACGGAACG [C4A A15U C61A]
Second: GUUACGUUGGCGUAAUGGUGACGCGUCUCCCUCCUAAGGAGAACGCUGCGGGUUUGAGUCCCGUACGGAACG [C4A A20G G44C A45G C55U]
The yeast fitness of the first is higher: 0.78 for the first, at most 0.5 for the second.

First: GUUACGUUGGCGUUAUGGUCACGCGUCGCCCUCCUAAGGAGAAGACUGCGGGUUCGAGUCCAGUACGGAACG [C4A A14U A20C U28G C62A]
Second: GUUACGUUGGCGUACUGGUAACGCGUCUCCCUCCAAAGGAGAAGACUGAGGGUUCGAGUCCCGUACGGAACG [C4A A15C U35A C49A]
The yeast fitness of the first is lower: at most 0.5 for the first, 0.545 for the second.

Going from GUUACGUUGGCGUAAUGGUACCGCGUCUCCCUCCUAAGGAGAAGACUGCGGGUUCGAGUCCCGUACGGAACG [C4A A21C] to GUUACGUUGGCGUUAUGGUCACGCGUCGCCCUCCUAAGGAGAAGACUGCGGGUUCGAGUCCCAUACGGAACG [C4A A14U A20C U28G G63A], the yeast fitness falls from 0.775 to 0.562.

GUUACGUUGGCGUUAUGGUAACGCGUCUCCCUCUUAAGGAGAAGACUGCGGGUCCGAGUCCCGUACGGAACG [C4A A14U C34U U54C] and GUUACGUUGGCGUUAUGGUCACGCGUCGCCCUCCUAAGGAGAAGACUGCGGGUUCGAGUCCCGUACGGACCG [C4A A14U A20C U28G A70C] cannot be ordered by yeast fitness: at most 0.5 for the first, at most 0.5 for the second.

GUUACGUUGGCGUAAUGGUUACGCGUCUCCCUCCUAAGGAGAUGACUGCGGGCUCGAGACCCGUAUGGAACG [C4A A20U A43U U53C U59A C66U] and GUUACGUUGGCGUUAUGGUCACGCGUCGCCCUCCUAAGGAGAAGACUGCGGGUUCGAGUCUAGUACGGAACG [C4A A14U A20C U28G C61U C62A] cannot be ordered by yeast fitness: at most 0.5 for the first, at most 0.5 for the second.

GUUACGUUGGCGUAUUGCUAACGCGUCUCCCUCCUAAGGAGAAGACUGCGGGUUCCAGUCCCGUACAGAACG [C4A A15U G18C G56C G67A] and GUUACGUUGGCGUAGUAGUAACGCGUCUCCCUUCUAAGGAGAAGACUGCGGGUUCGUGCCCCGUACGGAACG [C4A A15G G17A C33U A57U U59C] cannot be ordered by yeast fitness: at most 0.5 for the first, at most 0.5 for the second.

Going from GUUACGUUGGCGUGAUGGUAAGGCGUCUUCCUCCUAAGGAGAAGACUGCGGGUUCGAGUCCCGUACGGAACG [C4A A14G C22G C29U] to GUUACGUUGGCGUAAUGGUGACGCGUCUCCCUCCUAAGGAGCAGAGUGUGGGUUCGAGUCCCGUACGGCACG [C4A A20G A42C C46G C49U A69C], the yeast fitness falls from 0.569 to at most 0.5.

GUUACGUUGGCGUACUGGUAACGCGUCUCCCUCCUAAGGAGAAGACUGCGGGUUCGAGUUCCGAAAGAGACG [C4A A15C C60U U64A C66A G68A A69G] and GUUACGUUGGCGUAAUGGUCACGCGUCUCCCUCCUAAGGAGAAGACUGCGGGUUCGAGUCCCGUACGAAACG [C4A A20C G68A] cannot be ordered by yeast fitness: at most 0.5 for the first, at most 0.5 for the second.

First: GUUACGUUGGCGUCAUGGUAACGCGUAUCCCUCCUAAGGAGAAGACUGCGGGUUCGAGUCCCGUACGGAACG [C4A A14C C27A]
Second: GUUACGUUGGCGUAAUGGUGACGGGUCUCCGUCCUAAGGAGAAGACUGCGGGUUCGAGUCCUGUACGGAACG [C4A A20G C24G C31G C62U]
The yeast fitness of the first is lower: at most 0.5 for the first, 0.598 for the second.

GUUACGUUGGCGUGAUGGUAACGUGUCUCCCGCCUAAGGAGAGGACUGCGGGUUCGAGUCCCGUACGGAACG [C4A A14G C24U U32G A43G] and GUUACGUUGGCGUCAUGGUAACGCGUCUCCCUCCUAAAGAGAAGACUGCGGGUUCGAGGCCCGUACGGAACG [C4A A14C G38A U59G] cannot be ordered by yeast fitness: at most 0.5 for the first, at most 0.5 for the second.

GUUACGUUGGCGUACUGGUAACGCGUCUCCCUCCUAAGGAGAAGACUGCGGGUUUGAGUCCCCUACGGAACG [C4A A15C C55U G63C] and GUUACGUUGGCGUUAUGGUCACGCGUCGCCCUCCUAAGGAGAAGACUGUGGGUUCGAGUCCCGUACGGAACG [C4A A14U A20C U28G C49U] cannot be ordered by yeast fitness: at most 0.5 for the first, at most 0.5 for the second.

Going from GUUACGUUGGCGUAGUGGUAACGCGUCUCCCUUCUAAGGAGAAGACUGCGGGUUCGAGUCCCGUACGGAACG [C4A A15G C33U] to GUUACGUUGGCGUGAUGGUAACGUGUCUCCCGCCUAAGGAGAGGACUGCGGGUUCGAGUCCCGUAUGGAACG [C4A A14G C24U U32G A43G C66U], the yeast fitness falls from 0.753 to 0.573.

Going from GUUACGUUGGCGUAUUGGUAACGCGUCUCCCUCCUAAGGAGAAGACUACGGGUUCGAGUCCCGUACGGAACG [C4A A15U G48A] to GUUACGUUGGCGUAGUGGUAACGCGUCUCCCUCCUAAGGGGAAGACUGCGGGUUCGAGUCCCGAACGGAACG [C4A A15G A40G U64A], the yeast fitness falls from 0.559 to at most 0.5.

Compared with GUUACGUUGGCGUGAUGGUAACGCGUCUCGCUCCUAAGGAGAAGGCUGCGGAUUCGAGUCCCGUACGGAACG [C4A A14G C30G A45G G52A], GUUACGUUGGCGUACUGGUCACGCGUCUCCCUCCUAAGGAGAAGACUGCGGGUUCGAGUCCCGUACGGAACG [C4A A15C A20C] is lower in yeast fitness: 0.609 for the first, at most 0.5 for the second.

GUUACGUUGGCGUACUGGUAACGCGUCUCCCUCCUAAGGAGAAGACUGCGGGUUCGAGUCCCGUACGGCACG [C4A A15C A69C] and GUUACGUUGGCGUAAUGGUGACGGGUCUCCGUCCUAAGGAGAAGACUGCGGGUUCGAGUCCCGUACGGAACG [C4A A20G C24G C31G] cannot be ordered by yeast fitness: at most 0.5 for the first, at most 0.5 for the second.

GUUACGUUGGCGUAUUGGAAACGCGUAUUCCUUCUAAGGAGAAGACUGCGGGUUCGAGUCCCGUACGGAUCG [C4A A15U U19A C27A C29U C33U A70U] and GUUACGUUGGCGUAAUGGUCACGCGUCUCCCUCCUAAGGAGAAGACAGCGGGUUCGAGUCCCGUACGGAACG [C4A A20C U47A] cannot be ordered by yeast fitness: at most 0.5 for the first, at most 0.5 for the second.

GUUACGUUGGCGUGAUGAUAACGCCUCUCCCUCCUAAGGAGAAGACUGCGGGUUCGAGUCCCGUACGGAACG [C4A A14G G18A G25C] showed a yeast fitness of at most 0.5.
